Screening results deposited in PubChem by several laboratories.
CHT PAM: allosterically activates the human high affinity choline transporter; Q9GZV3; CHT-expressing cells, membrane potential dye, choline EC20; stronger effect = higher value; LV-AA mutant CHT in HEK293 cells; B-score at 10 µM; 310,000 tested, 0.49% active; AID 488977;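 active = initial fluorescence not abnormally high and integrated response B-score, plate-corrected, over 3 SD above library mean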
PHOSPHO1 inh: blocks human PHOSPHO1 phosphatase activity; inhibition, % at 13.3 µM; 290,000 tested, 1.1% active; recombinant PHOSPHO1, absorbance phosphatase assay; AID 1565; in the data active = inhibition above about 60%
Target sequence (Q8TCT1 whole entry, looked up): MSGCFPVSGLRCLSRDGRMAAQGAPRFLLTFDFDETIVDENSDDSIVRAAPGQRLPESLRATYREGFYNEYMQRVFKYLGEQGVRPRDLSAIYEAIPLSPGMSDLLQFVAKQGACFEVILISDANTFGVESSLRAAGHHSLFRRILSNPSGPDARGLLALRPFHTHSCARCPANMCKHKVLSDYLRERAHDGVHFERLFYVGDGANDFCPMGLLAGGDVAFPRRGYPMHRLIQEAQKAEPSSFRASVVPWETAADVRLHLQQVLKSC
HSF1 inhib: HSF1 inhibition; NIH3T3-HGL HSE-luciferase, MG132-induced, luminescence 8 h; stronger effect = lower value; activity change, negative = inhibition, % at 7.5 µM (by protocol); 300,000 tested, 0.77% active; AID 2098;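 active = more than half of replicate wells show activity change below -50%, luminescence cut by over half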;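 also: luciferase reports HSF-1 transcriptional activity via heat shock element; 0% = median of DMSO wells and -100% = zero luminescence signal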
CHT block: inhibitors of human choline transporter CHT. Q9GZV3. CHT-expressing cells, membrane potential dye, choline response; stronger effect = lower value. B-score at 10 µM. 310,000 tested, 0.86% active;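 active = B-score over 3 SD under the library average, and starting fluorescence ratio not unusually high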;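 also: choline stimulus applied at its EC90 after an EC20 pre-addition; B-score computed on integrated fluorescence ratio after choline addition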
Hep lipid drop: modulators of hepatic lipid droplet formation; inhibition, % at 6.5 µM; AID 1656; 240,000 tested, 0.4% active; AML12 mouse hepatocytes, oleate lipid droplets, BODIPY imaging;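 active = lipid droplet intensity inhibited by at least 50%, with more than 500 cells counted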
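Material – mouse AML12 hepatocyte cell line, fixed after treatment · Compound dosing – one dose, 6.5 µM compound · Times – compound with oleate, overnight · Measured by – Image-based BODIPY and DAPI two-channel analysis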
HSF1 activator: increases HSF-1 driven luciferase reporter signal; NIH3T3-HGL HSF-1 luciferase reporter, MG132, 8 h; 100% = twice DMSO control signal; activation, % at 9 µM; AID 504408; 300,000 tested, 1.7% active;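 active = mean replicate activation of at least 50% with a set share of replicates each reaching 50%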;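 also: 0% = median of the neutral control wells and 100% = twice that signal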
CHT block conf: confirmation of human choline transporter CHT inhibitors; shares compounds with CHT block; CHT-expressing cells, choline membrane potential dye; LV-to-AA substituted CHT, HEK293 cells; CHT activity remaining % of control (stronger effect = lower value), % at 10 µM; 2,400 tested, 70% active;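 active = choline transporter activity left, mean of duplicates at 10 µM, below buffer-only control mean minus 3 SD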;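 also: depolarization triggered by choline at its EC90 following an EC20 pre-addition; 0% = hemicholinium-3 full block and 100% = buffer-only control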
HEK293 CHT ctr: activity in parental HEK293 cells lacking CHT. shares compounds with CHT block. 2,400 tested, 4% active. membrane potential ratio readout (active if shifted either direction beyond buffer ±3SD; no single direction) at 10 µM. membrane potential dye, choline response; active = decrease or increase beyond buffer ±3SD;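 also: parental cells lack the transporter so any hit is non-specific; ratio is peak minus trough fluorescence over baseline after EC90 choline challenge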
* = called active by the depositor. Sampled rows, rich in hits. Any-hit rate of the full collection: about 4.9%.

Results for COc1ccc(/C=C2/SC(=S)N(NS(=O)(=O)c3ccccc3)C2=O)cc1 ?
CHT PAM: inactive; PHOSPHO1 inh: 24; HSF1 inhib: -5; CHT block: -4.9*; Hep lipid drop: -2; HSF1 activator: -14; CHT block conf: 45%*; HEK293 CHT ctr: inactive

Results for COc1ccc(C2=Nn3c(nnc3C3CCCCC3)SC2)cc1OC ?
CHT PAM: inactive; PHOSPHO1 inh: 0; HSF1 inhib: -1; CHT block: -6.8*; Hep lipid drop: 20; HSF1 activator: -19; CHT block conf: 52%*; HEK293 CHT ctr: inactive

Results for O=C1c2ccccc2NC2(CCCC2)N1N=C1CCCC1 ?
CHT PAM: inactive; PHOSPHO1 inh: 42; HSF1 inhib: 18; CHT block: inactive; Hep lipid drop: 0; HSF1 activator: 32

What do the screens show for `Oc1c(Br)cc(Br)cc1C=Nc1ccc2c(c1)OCCO2`?
CHT PAM: inactive; PHOSPHO1 inh: -13; HSF1 inhib: -79*; CHT block: -5.3*; Hep lipid drop: 6; HSF1 activator: -80; CHT block conf: inactive; HEK293 CHT ctr: inactive

What do the screens show for `C=CCNc1nc(SC)nc2ccsc12`?
CHT PAM: inactive; PHOSPHO1 inh: -14; HSF1 inhib: -8; CHT block: -11*; Hep lipid drop: 15; HSF1 activator: 0; CHT block conf: 3.0%*; HEK293 CHT ctr: inactive

What do the screens show for `COc1cc(NS(=O)(=O)c2ccc(NC(=O)c3ccc(Cl)cc3Cl)cc2)ncn1`?
CHT PAM: inactive; PHOSPHO1 inh: 8; HSF1 inhib: 0; CHT block: -9.3*; Hep lipid drop: 2; HSF1 activator: 0; CHT block conf: 27%*; HEK293 CHT ctr: inactive

Results for Cc1ccc[n+](CC(=O)Nc2cc(C(F)(F)F)ccc2N2CCOCC2)c1 ?
CHT PAM: inactive; PHOSPHO1 inh: 6; HSF1 inhib: -1; CHT block: -8*; Hep lipid drop: 9; HSF1 activator: -11; CHT block conf: 25%*; HEK293 CHT ctr: inactive

How did CC(/C=C1\SC(=S)N(NS(=O)(=O)c2ccc(C)cc2)C1=O)=C\c1ccccc1 do in these assays?
CHT PAM: inactive; PHOSPHO1 inh: 12; HSF1 inhib: -3; CHT block: inactive; Hep lipid drop: 0; HSF1 activator: 0

Results for O=S(=O)(Nc1nc2ccccc2s1)c1ccc(Cl)nc1 ?
CHT PAM: inactive; PHOSPHO1 inh: 21; HSF1 inhib: 2; CHT block: inactive; Hep lipid drop: 4; HSF1 activator: -5; CHT block conf: 67%*; HEK293 CHT ctr: inactive

How did O=C(CSc1nccn1-c1ccc(F)cc1)NCc1ccc(F)cc1 do in these assays?
CHT PAM: inactive; PHOSPHO1 inh: -69; HSF1 inhib: 0; CHT block: -5.3*; Hep lipid drop: 0; HSF1 activator: 10; CHT block conf: 53%*; HEK293 CHT ctr: inactive

What do the screens show for `Cn1c(/C=C/c2ccc(Cl)cc2)nc2ccccc2c1=O`?
CHT PAM: inactive; PHOSPHO1 inh: 39; HSF1 inhib: 33; CHT block: inactive; Hep lipid drop: 26; HSF1 activator: 46

How did Cc1ccc(OCC(=O)NCc2ccco2)c([N+](=O)[O-])n1 do in these assays?
CHT PAM: inactive; PHOSPHO1 inh: 8; HSF1 inhib: -6; CHT block: inactive; Hep lipid drop: -1; HSF1 activator: -12

What do the screens show for `Oc1ccc(CN2CCCCC2)c2cccnc12`?
CHT PAM: inactive; PHOSPHO1 inh: 15; HSF1 inhib: inconclusive; CHT block: inactive; Hep lipid drop: -38; HSF1 activator: -56

Results for NS(=O)(=O)c1ccc(CCNCc2cc(Cl)ccc2OCc2ccccc2)cc1 ?
CHT PAM: inactive; PHOSPHO1 inh: 34; HSF1 inhib: 0; CHT block: -6.5*; HSF1 activator: 4; CHT block conf: 50%*; HEK293 CHT ctr: inactive

How did O=C(c1ccc2c(c1)OCO2)C1CCCN(Cc2ccccc2OC(F)F)C1 (configuration not stated) do in these assays?
CHT PAM: inactive; PHOSPHO1 inh: -9; HSF1 inhib: 4; CHT block: inactive; Hep lipid drop: -2; HSF1 activator: 20

How did NC(=O)CSc1ncc(-c2ccc([N+](=O)[O-])cc2)[nH]1 do in these assays?
CHT PAM: inactive; PHOSPHO1 inh: -29; CHT block: inactive; Hep lipid drop: 21

Results for CCOc1ccc(-n2c(N)c(C(=O)N3CCN(C)CC3)sc2=S)cc1 ?
CHT PAM: inactive; PHOSPHO1 inh: 11; HSF1 inhib: -5; CHT block: inactive; Hep lipid drop: 12; HSF1 activator: -2

Results for CC(=O)Nc1ccc(NC(=O)C(C)Sc2nc3nc(C)cc(C)n3n2)cc1 (configuration not stated) ?
CHT PAM: inactive; HSF1 inhib: -2; CHT block: inactive; HSF1 activator: -1

How did N#CCO/N=C(\c1ccccc1)c1ccncc1 do in these assays?
CHT PAM: inactive; PHOSPHO1 inh: 18; HSF1 inhib: 0; CHT block: inactive; HSF1 activator: -6

Results for COc1ccc(N2CCN(c3ncnc4scc(-c5ccc(C)cc5)c34)CC2)cc1 ?
CHT PAM: inactive; PHOSPHO1 inh: 10; HSF1 inhib: -4; CHT block: inactive; Hep lipid drop: -35; HSF1 activator: 12

What do the screens show for `Cc1cc(C)c(C#N)c(SCC(=O)OC2CCCCC2)n1`?
CHT PAM: inactive; PHOSPHO1 inh: -32; HSF1 inhib: 1; CHT block: inactive; Hep lipid drop: 15; HSF1 activator: 24

How did COc1ccc(C(CCN2CCCCC2)c2c(OC)cc(OC)c3c(-c4ccccc4)cc(=O)oc23)cc1 (configuration not stated) do in these assays?
CHT PAM: inactive; PHOSPHO1 inh: 4; HSF1 inhib: -2; CHT block: -7.1*; Hep lipid drop: -1; HSF1 activator: -20; CHT block conf: 38%*; HEK293 CHT ctr: inactive
